Consider 29 molecules from ChEMBL document CHEMBL1287712, “Synthetic analogs of indole-containing natural products as inhibitors of sortase A and isocitrate lyase” (Bioorg Med Chem Lett, 2010).

Converted amounts (≈) assume the structure as drawn. “And” between values parts separate entries of the source, which are not always exact repeats. Equal entries are not always repeated.

For one experiment, the target named is Isocitrate lyase (Candida albicans, UniProt Q9P8Q7). Description: Inhibition of Candida albicans isocitrate lyase.
Sequence of Isocitrate lyase (Q9P8Q7 whole entry): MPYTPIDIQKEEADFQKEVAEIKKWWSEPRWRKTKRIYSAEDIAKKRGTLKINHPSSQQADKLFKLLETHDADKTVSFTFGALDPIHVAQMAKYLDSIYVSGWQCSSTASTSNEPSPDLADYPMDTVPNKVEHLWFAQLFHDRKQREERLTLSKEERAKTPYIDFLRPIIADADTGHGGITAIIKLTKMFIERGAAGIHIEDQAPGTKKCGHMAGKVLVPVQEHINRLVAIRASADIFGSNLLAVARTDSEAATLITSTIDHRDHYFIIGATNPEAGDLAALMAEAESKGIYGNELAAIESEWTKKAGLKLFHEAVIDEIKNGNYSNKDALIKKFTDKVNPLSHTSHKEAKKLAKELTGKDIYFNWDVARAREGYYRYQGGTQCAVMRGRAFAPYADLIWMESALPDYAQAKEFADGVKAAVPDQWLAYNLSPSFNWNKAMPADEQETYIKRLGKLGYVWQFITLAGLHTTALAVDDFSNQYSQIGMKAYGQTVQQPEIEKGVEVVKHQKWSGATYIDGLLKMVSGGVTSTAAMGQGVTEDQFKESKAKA
A further experiment has as its target T1, Sortase A (Staphylococcus aureus, UniProt Q9S446).
T1 sequence (Q9S446 whole entry): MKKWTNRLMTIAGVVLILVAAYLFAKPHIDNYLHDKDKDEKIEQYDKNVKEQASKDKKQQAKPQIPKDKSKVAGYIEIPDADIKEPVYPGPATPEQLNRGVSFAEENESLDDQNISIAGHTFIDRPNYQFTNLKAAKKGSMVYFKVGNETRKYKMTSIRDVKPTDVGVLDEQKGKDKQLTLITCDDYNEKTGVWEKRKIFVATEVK
The experiment can be described thus: Inhibition of Staphylococcus aureus Sortase A.

The next experiment relates to Staphylococcus aureus. Description: Antimicrobial activity against Staphylococcus aureus ATCC 6538p. It counts as functional. In short, it runs like this: (§1)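 MIC by two-fold serial broth dilution in microtiter format. MIC taken as the lowest concentration giving complete growth inhibition relative to the negative control.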
Another experiment has as its system Bacillus subtilis. Description: Antimicrobial activity against Bacillus subtilis ATCC 6633. It counts as functional. Summed up: as §1
The next experiment relates to Salmonella typhimurium. Description: Antimicrobial activity against Salmonella Typhimurium ATCC 14028. It is filed as functional, Salmonella enterica subsp. enterica serovar Typhimurium. The conditions noted are these: Salmonella enterica. Summed up:
as §1

The test system of a further experiment is Proteus vulgaris. The experiment can be described thus: Antimicrobial activity against Proteus vulgaris ATCC 3851. It counts as functional. In short, it runs like this:
as §1

A further experiment has as its system Micrococcus luteus. Description: Antimicrobial activity against Micrococcus luteus IFC 12708. It counts as functional. Summed up: as §1
The subject of a further experiment is Escherichia coli. The experiment can be described thus: Antimicrobial activity against Escherichia coli ATCC 25922. It counts as functional. In short, it runs like this:
as §1

As to `O=C(C(=O)c1c[nH]c2ccc(O)cc12)c1c[nH]c2ccc(O)cc12` [HYRTIOSIN B], the results for the IC50 against Isocitrate lyase and against Sortase A were 90.5 µM and greater than 312 µM, respectively.

As to `O=C1NCCc2c1[nH]c1ccc(O)cc21`, the IC50 at Isocitrate lyase and against Sortase A was greater than 495 µM each time.

Take `O=C(O)C1=NCCc2c1[nH]c1ccc(O)cc21`: the IC50 – broadly, the midpoint of a concentration-inhibition curve – on Sortase A is 291 µM and 290 µM.

For `COc1ccc2[nH]cc(C(=O)C(=O)O)c2c1`, the IC50 against Isocitrate lyase and on Sortase A was greater than 456 µM throughout.

For the molecule `c1ccc(C2=NCCc3c2[nH]c2ccccc32)cc1`, the IC50 against Isocitrate lyase is greater than 406 µM; against Sortase A it was 97.4 µM and 97 µM. Also, the MIC in the experiment with Staphylococcus aureus, against Bacillus subtilis, with Salmonella typhimurium, with Proteus vulgaris, in the experiment on Micrococcus luteus and in the experiment on Escherichia coli was greater than 200 µg/mL each time.

As to `COc1ccc2[nH]c3c(c2c1)CCN=C3c1ccccc1`, the IC50 at Isocitrate lyase was greater than 362 µM; at Sortase A it was 25.3 µM and 25 µM. The MIC against Staphylococcus aureus, in the experiment with Bacillus subtilis, in the experiment on Salmonella typhimurium, in the experiment with Proteus vulgaris, in the experiment on Micrococcus luteus and in the experiment with Escherichia coli was greater than 200 µg/mL in each case.

On to `CC1(C)S[C@@H]2[C@H](NC(=O)[C@H](N)c3ccccc3)C(=O)N2[C@H]1C(=O)O` [AMPICILLIN], for which the MIC (as a rule, the least concentration at which growth counts as inhibited) in the experiment on Staphylococcus aureus worked out at 1.56 µg/mL (≈ 4.46 µM); in the experiment with Bacillus subtilis, 0.78 µg/mL (≈ 2.23 µM); in the experiment with Salmonella typhimurium, 1.56 µg/mL (≈ 4.46 µM); in the experiment with Proteus vulgaris, 0.78 µg/mL (≈ 2.23 µM); in the experiment with Micrococcus luteus, 0.78 µg/mL (≈ 2.23 µM); in the experiment with Escherichia coli, 50 µg/mL (≈ 143 µM).

In the case of `Cc1[nH]c2ccccc2c1C(=O)C(=O)O`, the IC50 on Isocitrate lyase was greater than 492 µM; against Sortase A, 133 µM. The MIC against Staphylococcus aureus, against Bacillus subtilis, with Salmonella typhimurium, with Proteus vulgaris, against Micrococcus luteus and against Escherichia coli was greater than 200 µg/mL each time.

On Sortase A, `O=Cc1c[nH]c2ccc(O)cc12` returned an IC50 greater than 621 µM.

With `O=C(Nc1ccccc1)C(=O)c1c[nH]c2ccc(O)cc12`, the IC50 on Isocitrate lyase and against Sortase A was greater than 357 µM throughout.

For the molecule `Oc1ccc2[nH]c3c(c2c1)CCNC3c1ccccc1` (centres undefined), the IC50 at Isocitrate lyase is greater than 378 µM; against Sortase A it was 106 µM. Besides, the MIC is 100 µg/mL (≈ 378 µM) in the experiment on Staphylococcus aureus; 100 µg/mL (≈ 378 µM) with Bacillus subtilis; 100 µg/mL (≈ 378 µM) against Salmonella typhimurium; 100 µg/mL (≈ 378 µM) with Proteus vulgaris; 100 µg/mL (≈ 378 µM) against Micrococcus luteus; greater than 200 µg/mL against Escherichia coli.

`COc1ccc2[nH]cc(C(=O)C(=O)Nc3ccccc3)c2c1`: the IC50 at Isocitrate lyase and against Sortase A was greater than 340 µM each time.

`O=C(O)C(=O)c1c[nH]c2ccc(O)cc12`: the IC50 against Isocitrate lyase and at Sortase A was greater than 487 µM in each case.

Regarding `CCCCCC1NCCc2c1[nH]c1ccc(OC)cc21` (centres undefined), the IC50 against Isocitrate lyase and against Sortase A was greater than 367 µM each time.

With `O=C(O)C1NCCc2c1[nH]c1ccccc21` (centres undefined), the IC50 at Isocitrate lyase and at Sortase A was greater than 462 µM each time.

As for `O=C(O)C(=O)c1c[nH]c2ccccc12`, the IC50 on Isocitrate lyase was greater than 529 µM; at Sortase A it was 68.7 µM and 69 µM. The MIC in the experiment on Staphylococcus aureus, in the experiment on Bacillus subtilis, in the experiment on Salmonella typhimurium, in the experiment with Proteus vulgaris, against Micrococcus luteus and against Escherichia coli was greater than 200 µg/mL each time.

`c1ccc(C2NCCc3c2[nH]c2ccccc32)cc1` (centres undefined): the IC50 against Isocitrate lyase and against Sortase A was greater than 403 µM throughout.

As for `COc1ccc2[nH]c3c(c2c1)CCNC3c1ccccc1` (centres undefined), the IC50 on Isocitrate lyase is greater than 359 µM; at Sortase A, 115 µM. Besides, the MIC in the experiment with Staphylococcus aureus, against Bacillus subtilis, against Salmonella typhimurium, in the experiment on Proteus vulgaris, with Micrococcus luteus and in the experiment on Escherichia coli was greater than 200 µg/mL each time.

On Sortase A, `NCCc1c[nH]c2ccc(O)cc12` [SEROTONIN] yielded an IC50 greater than 567 µM.

Regarding `COC(=O)c1c[nH]c2ccc(O)cc12`, the IC50 against Isocitrate lyase and against Sortase A was greater than 523 µM in each case.

Consider `COc1ccc2[nH]c3c(c2c1)CCNC3C(=O)O` (centres undefined), for which the IC50 against Isocitrate lyase and against Sortase A was greater than 406 µM throughout.

Take `O=C(O)C1NCCc2c1[nH]c1ccc(O)cc21` (centres undefined): the IC50 at Isocitrate lyase and against Sortase A was greater than 431 µM in each case.

Consider `Cc1[nH]c2ccccc2c1C(=O)C(=O)Nc1ccccc1`, for which the IC50 on Isocitrate lyase was greater than 359 µM; against Sortase A it was 61.1 µM and 61 µM. The MIC against Staphylococcus aureus, with Bacillus subtilis, in the experiment with Salmonella typhimurium, with Proteus vulgaris, with Micrococcus luteus and against Escherichia coli was greater than 200 µg/mL in each case.

Take `COc1ccc(C2NCCc3c2[nH]c2ccccc32)cc1` (centres undefined): the values for the IC50 at Isocitrate lyase and on Sortase A were 180 µM and greater than 359 µM, respectively. Besides, the MIC against Staphylococcus aureus was 12.5 µg/mL (≈ 44.9 µM); with Bacillus subtilis it was 6.25 µg/mL (≈ 22.5 µM); with Salmonella typhimurium, 6.25 µg/mL (≈ 22.5 µM); in the experiment with Proteus vulgaris, 6.25 µg/mL (≈ 22.5 µM); in the experiment on Micrococcus luteus, 6.25 µg/mL (≈ 22.5 µM); in the experiment with Escherichia coli, 50 µg/mL (≈ 180 µM).

As to `COc1cccc(C2NCCc3c2[nH]c2ccccc32)c1` (centres undefined), the IC50 was 75 µM and 75.4 µM on Isocitrate lyase; greater than 359 µM at Sortase A. For the same molecule, the MIC in the experiment on Staphylococcus aureus was 6.25 µg/mL (≈ 22.5 µM); against Bacillus subtilis it was 12.5 µg/mL (≈ 44.9 µM); with Salmonella typhimurium, 12.5 µg/mL (≈ 44.9 µM); against Proteus vulgaris it was 12.5 µg/mL (≈ 44.9 µM); against Micrococcus luteus it was 12.5 µg/mL (≈ 44.9 µM); in the experiment with Escherichia coli, 50 µg/mL (≈ 180 µM).

As for `O=C(CO)c1c[nH]c2ccc(O)cc12` [HYRTIOSIN A], on Sortase A, the IC50 was greater than 523 µM.

With `O=C(Nc1ccccc1)C(=O)c1c[nH]c2ccccc12`, the IC50 against Isocitrate lyase is greater than 378 µM; against Sortase A, 174 µM. Further, the MIC against Staphylococcus aureus, in the experiment on Bacillus subtilis, in the experiment on Salmonella typhimurium, with Proteus vulgaris, in the experiment with Micrococcus luteus and in the experiment with Escherichia coli was greater than 200 µg/mL throughout.

Take `c1ccc2cc(C3NCCc4c3[nH]c3ccccc43)ccc2c1` (centres undefined): the IC50 was 137 µM at Isocitrate lyase and greater than 335 µM at Sortase A. Moreover, the MIC with Staphylococcus aureus stood at 12.5 µg/mL (≈ 41.9 µM); against Bacillus subtilis it was 6.25 µg/mL (≈ 20.9 µM); with Salmonella typhimurium it was 12.5 µg/mL (≈ 41.9 µM); with Proteus vulgaris, 6.25 µg/mL (≈ 20.9 µM); against Micrococcus luteus it was 12.5 µg/mL (≈ 41.9 µM); against Escherichia coli it was 50 µg/mL (≈ 168 µM).

Turning to `CCCCCC1NCCc2c1[nH]c1ccccc21` (centres undefined), the IC50 against Isocitrate lyase and against Sortase A was greater than 413 µM throughout.
